Measured values published in ChEMBL document CHEMBL4118105, “High-Affinity Peptidomimetic Inhibitors of the DCN1-UBC12 Protein-Protein Interaction” (J Med Chem, 2018).
Each block holds one molecule with its values, some of them ahead of it. Activity calls are given as the source filed them. The rule behind the calls is not given here.

Columns and labels:
DCN1-like protein 1 [1] = molecular target: T1, DCN1-like protein 1 (Homo sapiens, UniProt Q96GG9); assay: Inhibition of DCN1-mediated CUL4B neddylation in human SK-MES-1 cells at 10 uM after 16 hrs by Western blot analysis; type: cell-based
Target sequence in this assay (Q96GG9 whole entry, looked up): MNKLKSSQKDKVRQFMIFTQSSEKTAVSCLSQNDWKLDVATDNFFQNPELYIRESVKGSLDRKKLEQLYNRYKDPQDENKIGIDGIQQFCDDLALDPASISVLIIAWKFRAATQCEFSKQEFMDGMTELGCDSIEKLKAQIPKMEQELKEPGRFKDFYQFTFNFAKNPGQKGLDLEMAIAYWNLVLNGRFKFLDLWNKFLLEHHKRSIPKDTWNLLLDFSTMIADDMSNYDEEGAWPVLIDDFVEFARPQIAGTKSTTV

DCN1-like protein 1 [2] = molecular target: T1, DCN1-like protein 1; assay: Inhibition of DCN1-mediated CUL3 neddylation in human H2170 cells at 10 uM after 16 hrs by Western blot analysis; type: cell-based
How it was run: (§1)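 H2170 cells exposed to compound for 16 h, then lysed in Triton X-100 or RIPA buffer with phosphatase inhibitors. Neddylated and unneddylated cullins, NRF2 and CDT1 read by Western blot on whole-cell lysate, with GAPDH as loading control.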
Target sequence in this assay (Q96GG9 whole entry, looked up): as above

DCN1-like protein 1 [3] = molecular target: T1, DCN1-like protein 1; assay: Inhibition of DCN1-mediated CUL4A neddylation in human SK-MES-1 cells at 10 uM after 16 hrs by Western blot analysis; type: cell-based
Target sequence in this assay (Q96GG9 whole entry, looked up): as above

DCN1-like protein 1 [4] = molecular target: T1, DCN1-like protein 1; assay: Inhibition of DCN1-mediated CUL3 neddylation in human H2170 cells assessed as increase in NRF2 level at 10 uM after 16 hrs by Western blot analysis; type: cell-based; how it was run: as §1
Target sequence in this assay (Q96GG9 whole entry, looked up): as above

DCN1-like protein 1 [5] = molecular target: T1, DCN1-like protein 1; assay: Inhibition of DCN1-mediated CUL1 neddylation in human H2170 cells at 10 uM after 16 hrs by Western blot analysis; type: cell-based; how it was run: as §1
Target sequence in this assay (Q96GG9 whole entry, looked up): as above

DCN1-like protein 1 [6] = molecular target: T1, DCN1-like protein 1; assay: Inhibition of DCN1-mediated CUL2 neddylation in human SK-MES-1 cells at 10 uM after 16 hrs by Western blot analysis; type: cell-based
Target sequence in this assay (Q96GG9 whole entry, looked up): as above

DCN1-like protein 1 [7] = molecular target: T1, DCN1-like protein 1; assay: Inhibition of DCN1 interaction with UBC12 protein in human H2170 cell lysate at 20 uM after 3 hrs by immunoprecipitation assay
How it was run: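 Endogenous DCN1 pulled down from precleared lysates of treated cells with DCN1 antibody for 3 h, then protein A&G beads at 4 °C overnight with rotation. Beads washed three times in lysis buffer, complexes resolved by SDS−PAGE and immunoblotted.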

DCN1-like protein 1 [8] = molecular target: T1, DCN1-like protein 1; assay: Stabilization of DCN1 in human H2170 cells at 10 uM incubated for 1 hr by cellular thermal shift assay; type: cell-based
How it was run: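 H2170 cells (5 × 10^5 per sample) given compound or DMSO for 1 h, washed three times in PBS, resuspended in PBS with protease inhibitor, and heated at 53 °C for 3 min. Three liquid-nitrogen freeze/thaw-on-ice cycles followed. DCN1 in the supernatant read by Western blot, with GAPDH as loading control.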

DCN1-like protein 1 [9] = molecular target: T1, DCN1-like protein 1; assay: Binding affinity to biotin labeled recombinant N-terminal His6-tagged human DCN1 (58 to 259 residues) expressed in Escherichia coli Rosetta2 cells assessed as association rate constant by biolayer interferometry analysis
How it was run: (§2)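 Biotinylated DCN1 (1:1 molar biotin reagent, 4 °C 2 h, dialysed) loaded on super streptavidin sensors from 10 μg/mL to 11−12 nm response; blocked streptavidin sensors as reference. Run at 30 °C, 1000 rpm, in PBS with 0.1% BSA, 0.01% Tween-20, 2% DMSO; 10 min baseline wash. kon/koff from 1:1 binding model fits; two independent experiments.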

DCN1-like protein 1 [10] = molecular target: T1, DCN1-like protein 1; assay: Binding affinity to biotin labeled recombinant N-terminal His6-tagged human DCN1 (58 to 259 residues) expressed in Escherichia coli Rosetta2 cells assessed as dissociation rate constant by biolayer interferometry analysis; how it was run: as §2
DCN1-like protein 1 [11] = molecular target: T1, DCN1-like protein 1; assay: Inhibition of DCN1-mediated CUL4B neddylation in human H2170 cells at 10 uM after 16 hrs by Western blot analysis; type: cell-based; how it was run: as §1
DCN1-like protein 1 [12] = molecular target: T1, DCN1-like protein 1; assay: Inhibition of DCN1-mediated CUL1 neddylation in human SK-MES-1 cells at 10 uM after 16 hrs by Western blot analysis; type: cell-based
DCN1-like protein 1 [13] = molecular target: T1, DCN1-like protein 1; assay: Inhibition of DCN1-mediated CUL5 neddylation in human SK-MES-1 cells at 10 uM after 16 hrs by Western blot analysis; type: cell-based
DCN1-like protein 1 [14] = molecular target: T1, DCN1-like protein 1; assay: Binding affinity to biotin labeled recombinant N-terminal His6-tagged human DCN1 (58 to 259 residues) expressed in Escherichia coli Rosetta2 cells by biolayer interferometry analysis
How it was run: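 Recombinant human DCN1 (58–259) was biotinylated at a 1:1 molar ratio in PBS for 2 h at 4 °C, dialyzed, then loaded on super streptavidin sensors from a 10 μg/mL solution. Blocked streptavidin sensors served as reference.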
Target sequence in this assay (Q96GG9 whole entry): as the sequence (Q96GG9 whole entry, looked up) above

DCN1-like protein 1 [15] = molecular target: T1, DCN1-like protein 1; assay: Inhibition of DCN1-mediated CUL4A neddylation in human H2170 cells at 10 uM after 16 hrs by Western blot analysis; type: cell-based; how it was run: as §1
DCN1-like protein 1 [16] = molecular target: T1, DCN1-like protein 1; assay: Inhibition of DCN1-mediated CUL2 neddylation in human H2170 cells at 10 uM after 16 hrs by Western blot analysis; type: cell-based; how it was run: as §1
DCN1-like protein 1 [17] = molecular target: T1, DCN1-like protein 1; assay: Inhibition of DCN1-mediated CUL5 neddylation in human H2170 cells at 10 uM after 16 hrs by Western blot analysis; type: cell-based; how it was run: as §1
DCN1-like protein 1 [18] = molecular target: T1, DCN1-like protein 1; assay: Inhibition of DCN1-mediated CUL3 neddylation in human SK-MES-1 cells at 10 uM after 16 hrs by Western blot analysis; type: cell-based
DCN1-like protein 1 [19] = molecular target: T1, DCN1-like protein 1; assay: Displacement of (S)-N1-((19S,22S)-26-Amino-19-carbamoyl-1-(3',6'-dihydroxy-3-oxo-3H-spiro[isobenzofuran-1,9'-xanthen]-5-yl)-1,13,21-trioxo-5,8,11-trioxa-2,14,20-triazahexacosan-22-yl)-2-((2S,5S,8S,11S,14S,17S,20S,23S,26S)-2-(3-amino-3-oxopropyl)-5,20-bis(4-aminobutyl)-14-benzyl-23-((S)-sec-butyl)-11-(hydroxymethyl)-8,17-diisobutyl-26-(naphthalen-2-ylmethyl)-4,7,10,13,16,19,22,25,28-nonaoxo-3,6,9,12,15,18,21,24,27-nonaazanonacosanamido)pentanediamide from recombinant N-terminal His6-tagged human DCN1 (58 to 259 residues) expressed in Escherichia coli Rosetta2 cells after 30 mins by fluorescence polarization assay
Target sequence in this assay (Q96GG9 whole entry): as the sequence (Q96GG9 whole entry, looked up) above

inhibition (DCN1-like protein 1 [1]): inactive
inhibition (DCN1-like protein 1 [2]): inactive
inhibition (DCN1-like protein 1 [3]): inactive
inhibition (DCN1-like protein 1 [4]): inactive
inhibition (DCN1-like protein 1 [5]): inactive
inhibition (DCN1-like protein 1 [6]): inactive
inhibition (DCN1-like protein 1 [7]): inactive
Activity (DCN1-like protein 1 [8]): inactive
K (DCN1-like protein 1 [9]): 2.4 ×10³ /M/s
K (DCN1-like protein 1 [10]): 2.6 ×10⁻³ /s
inhibition (DCN1-like protein 1 [11]): inactive
inhibition (DCN1-like protein 1 [12]): inactive
inhibition (DCN1-like protein 1 [13]): inactive
Kd (DCN1-like protein 1 [14]): 1470 nM
inhibition (DCN1-like protein 1 [15]): inactive
inhibition (DCN1-like protein 1 [16]): inactive
inhibition (DCN1-like protein 1 [17]): inactive
inhibition (DCN1-like protein 1 [18]): inactive
Compound: CCC(=O)N[C@@H](Cc1nc2ccc(Cl)cc2s1)C(=O)N[C@H](C(=O)N[C@@H](CCCCN)C(=O)N[C@@H]1CCOc2ccccc21)C1CCNCC1

Ki (DCN1-like protein 1 [19]): 50.7 nM
Kd (DCN1-like protein 1 [14]): 31.8 nM
Compound: CCC(=O)N[C@@H](Cc1nc2ccccc2s1)C(=O)N[C@H](C(=O)N[C@@H](CCCCN)C(=O)NC(c1ccccc1)c1ccccc1)C1CCCC1

IC50 (DCN1-like protein 1 [19]): 330 nM
Ki (DCN1-like protein 1 [19]): 36.3 nM
Kd (DCN1-like protein 1 [14]): 56.4 nM
Compound: CCC(=O)N[C@@H](Cc1ccc2ccccc2c1)C(=O)N[C@H](C(=O)N[C@@H](CCCCN)C(=O)NC(c1ccccc1)c1ccccc1)C1CCCC1

IC50 (DCN1-like protein 1 [19]): 132 nM
Ki (DCN1-like protein 1 [19]): < 50 nM
Kd (DCN1-like protein 1 [14]): 8.1 nM
Compound: CCC(=O)N[C@@H](Cc1nc2ccc(Cl)cc2s1)C(=O)N[C@H](C(=O)N[C@@H](CCCCN)C(=O)NC(c1ccccc1)c1ccccc1)C1CCCC1
